The source of these data is ChEMBL document CHEMBL1125157, “Synthesis and biological evaluation of 14-alkoxymorphinans. 3. Extensive study on cyprodime-related compounds” (J Med Chem, 1990).

Structures are written as SMILES. Calls of active or inactive are those of the source. The calls are words filed in the database; no cut-off is given here.

Test [1] addresses Mu-type opioid receptor (Homo sapiens) (UniProt P35372). Kind of test: Agonist potency against mu opioid receptor expressed as the ratio of the ED40 concentrations of the normorphine and compound in guinea pig ileum; NA= No agonist activity detected. Type of test: functional, tissue-based. In outline: (§1)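 Agonist activity tested on electrically stimulated isolated tissue twitch (mouse vas deferens and guinea pig ileum). ED40 is the concentration giving 40% inhibition of twitch height. Potency is given as the ratio of the ED40 of the reference agonist (normorphine, ethylketocyclazocine or DADLE) to that of the test compound. TS marks a curve too shallow to reach 40% inhibition. NA means no agonist activity was detected.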

In test [2] the target is Mu-type opioid receptor (Mus musculus) (UniProt P42866). Kind of test: Antagonistic activity (Ke) against nor-morphine and Opioid receptor mu 1 of mouse vas deferens assay. The class given is functional, tissue-based. The method in brief:
(§2)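 Mouse vas deferens antagonism was measured against normorphine (μ), ethylketocyclazocine (κ) or DADLE (δ in this tissue). Ke = [antagonist]/(DR − 1), where DR is the ratio of equiactive agonist concentrations with and without antagonist. Antagonist concentrations were chosen to give a dose ratio between 3 and 10 against the relevant agonist.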

For test [3], the target named is Kappa-type opioid receptor (Mus musculus) (UniProt P33534). As to the kind of experiment: Antagonistic activity (Ke) at Opioid receptor kappa 1 was determined against ethylketocyclazocine in the mouse vas deferens (MVD). Type of test: functional, tissue-based. In outline:
as §2

Test [4] addresses Mu-type opioid receptor (Cavia porcellus) (UniProt P97266). As to the kind of experiment: Agonist potency against Opioid receptor mu 1 expressed as the ratio of the ED40 concentrations of the ethylketocyclazocin and compound in guinea pig ileum TS= Too shallow to estimate ED40. Type of test: functional, tissue-based. In outline:
as §1

Test [5] deals with Mu-type opioid receptor (Homo sapiens) (UniProt P35372). As to the kind of experiment: Agonist potency against mu opioid receptor expressed as the ratio of the ED40 concentrations of the DADLE and compound in guinea pig ileum; NA= No agonist activity detected. The class given is functional, tissue-based. The method in brief: as §1
The target in test [6] is Delta-type opioid receptor (Mus musculus) (UniProt P32300). As to the kind of experiment: Antagonistic activity (Ke) at Opioid receptor delta 1 was determined against DADLE in the mouse vas deferens (MVD). Type of test: functional, tissue-based. In outline:
as §2

The target of test [7] is Mu-type opioid receptor (Cavia porcellus) (UniProt P97266). Kind of test: Agonist potency against Opioid receptor mu 1 expressed as the ratio of the ED40 concentrations of the ethylketocyclazocin and compound in guinea pig ileum. The class given is functional, tissue-based. The method in brief: as §1
Test [8] has as its target Mu-type opioid receptor (Mus musculus) (UniProt P42866). As to the kind of experiment: (§3) Agonist potency against Opioid receptor mu 1 expressed as the ratio of the ED40 concentrations of the normorphine and compound in guinea pig ileum; NA= No agonist activity detected. Type of test: functional, tissue-based. The method in brief:
as §1

For test [9], the target named is Mu-type opioid receptor (Cavia porcellus) (UniProt P97266). The description is as §3. The class given is functional, tissue-based. The method in brief: as §1
For test [10], the target named is Delta-type opioid receptor (Mus musculus) (UniProt P32300). Kind of test: Antagonistic activity (Ke) at Opioid receptor delta 1 was determined against DADLE in the mouse vas deferens (MVD) method. Type of test: functional, tissue-based. In outline: as §2
The target of test [11] is Mu-type opioid receptor (Homo sapiens) (UniProt P35372). Kind of test: Agonist potency against mu opioid receptor expressed as the ratio of the ED40 concentrations of the ethylketocyclazocin and compound in guinea pig ileum TS= Too shallow to estimate ED40. Type of test: functional, tissue-based. In outline:
as §1

Test [12] addresses T1, Opioid receptors; mu & delta (Homo sapiens) (UniProt P41143+P35372). Kind of test: Selectivity ratio was determined using the Ke value of Opioid receptor delta 1 to that of mu receptor. The method in brief: (§4)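 Selectivity is the ratio of Ke values from mouse vas deferens antagonism, with Ke = [antagonist]/(DR − 1). DADLE gave the δ value, ethylketocyclazocine the κ value and normorphine the μ value. Antagonist concentrations gave a dose ratio of 3–10.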

Test [13] concerns the target Mu-type opioid receptor (Cavia porcellus) (UniProt P97266). Kind of test: Agonist potency against Opioid receptor mu 1 expressed as the ratio of the ED40 concentrations of the DADLE and compound in guinea pig ileum […]. The class given is functional, tissue-based. The method in brief:
as §1

The target of test [14] is Mu-type opioid receptor (Mus musculus) (UniProt P42866). Kind of test: Agonist potency against Opioid receptor mu 1 expressed as the ratio of the ED40 concentrations of the normorphine and compound in guinea pig ileum. The class given is functional, tissue-based. In outline:
as §1

The target of test [15] is T1, Opioid receptors; mu & delta (Homo sapiens). As to the kind of experiment: Selectivity ratio was determined using the Ke value of Opioid receptor delta 1 to that of Opioid receptor mu 1. The method in brief:
as §4

In test [16] the target is Opioid receptors; mu & kappa (Homo sapiens) (UniProt P41145+P35372). As to the kind of experiment: Selectivity ratio was determined using the Ke value of kappa receptor to that of mu receptor. The method in brief: as §4
The target in test [17] is Mu-type opioid receptor (Homo sapiens) (UniProt P35372). Kind of test: Agonist potency against mu opioid receptor expressed as the ratio of the ED40 concentrations of the DADLE and compound in guinea pig ileum. The class given is functional, tissue-based. The method in brief: as §1
The target is the same in test [18]. Kind of test: Agonist potency against mu opioid receptor expressed as the ratio of the ED40 concentrations of the ethylketocyclazocin and compound in guinea pig ileum. The class given is functional, tissue-based. In outline: as §1
For test [19] the target is unchanged. As to the kind of experiment: Agonist potency against mu opioid receptor expressed as the ratio of the ED40 concentrations of the normorphine and compound in guinea pig ileum; TS= Too shallow to estimate ED40. The class given is functional, tissue-based. The method in brief:
as §1

Kappa-type opioid receptor (Mus musculus), sequence (P33534 whole entry): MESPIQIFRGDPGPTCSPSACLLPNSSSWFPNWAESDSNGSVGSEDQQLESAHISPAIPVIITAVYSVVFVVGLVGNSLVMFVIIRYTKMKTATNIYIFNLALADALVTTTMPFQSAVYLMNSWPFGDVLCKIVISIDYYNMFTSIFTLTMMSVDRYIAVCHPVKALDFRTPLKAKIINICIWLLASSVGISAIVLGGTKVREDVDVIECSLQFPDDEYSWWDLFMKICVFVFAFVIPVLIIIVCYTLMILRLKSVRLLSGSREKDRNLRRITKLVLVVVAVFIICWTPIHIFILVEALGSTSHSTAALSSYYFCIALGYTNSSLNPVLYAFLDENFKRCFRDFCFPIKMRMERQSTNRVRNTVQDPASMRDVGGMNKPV
Mu-type opioid receptor (Cavia porcellus), sequence (P97266 whole entry): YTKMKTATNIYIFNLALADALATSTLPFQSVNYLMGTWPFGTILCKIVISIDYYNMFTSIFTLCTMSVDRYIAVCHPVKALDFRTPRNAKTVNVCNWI
Delta-type opioid receptor (Mus musculus), sequence (P32300 whole entry): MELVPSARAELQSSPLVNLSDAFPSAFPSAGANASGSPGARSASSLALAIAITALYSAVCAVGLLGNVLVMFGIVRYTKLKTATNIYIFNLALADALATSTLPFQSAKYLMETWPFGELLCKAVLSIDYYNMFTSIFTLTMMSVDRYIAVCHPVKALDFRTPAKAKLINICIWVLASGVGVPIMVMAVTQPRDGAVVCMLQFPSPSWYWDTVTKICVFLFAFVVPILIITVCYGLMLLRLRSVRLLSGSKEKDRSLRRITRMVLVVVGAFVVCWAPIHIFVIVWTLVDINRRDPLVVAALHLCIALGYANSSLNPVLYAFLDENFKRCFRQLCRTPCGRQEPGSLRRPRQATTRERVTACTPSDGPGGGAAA
Mu-type opioid receptor (Mus musculus), sequence (P42866 whole entry): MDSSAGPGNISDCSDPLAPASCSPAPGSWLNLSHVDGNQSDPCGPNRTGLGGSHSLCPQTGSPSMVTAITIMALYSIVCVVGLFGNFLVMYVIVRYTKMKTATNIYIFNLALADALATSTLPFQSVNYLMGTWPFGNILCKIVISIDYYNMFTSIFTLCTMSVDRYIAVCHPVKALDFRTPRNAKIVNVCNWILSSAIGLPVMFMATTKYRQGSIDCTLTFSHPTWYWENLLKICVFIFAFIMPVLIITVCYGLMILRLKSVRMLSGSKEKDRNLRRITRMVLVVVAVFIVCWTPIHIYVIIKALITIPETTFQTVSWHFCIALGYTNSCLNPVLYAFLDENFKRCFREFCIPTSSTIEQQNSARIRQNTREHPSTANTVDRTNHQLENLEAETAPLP
Opioid receptors; mu & kappa (Homo sapiens), sequence (P35372 whole entry, looked up): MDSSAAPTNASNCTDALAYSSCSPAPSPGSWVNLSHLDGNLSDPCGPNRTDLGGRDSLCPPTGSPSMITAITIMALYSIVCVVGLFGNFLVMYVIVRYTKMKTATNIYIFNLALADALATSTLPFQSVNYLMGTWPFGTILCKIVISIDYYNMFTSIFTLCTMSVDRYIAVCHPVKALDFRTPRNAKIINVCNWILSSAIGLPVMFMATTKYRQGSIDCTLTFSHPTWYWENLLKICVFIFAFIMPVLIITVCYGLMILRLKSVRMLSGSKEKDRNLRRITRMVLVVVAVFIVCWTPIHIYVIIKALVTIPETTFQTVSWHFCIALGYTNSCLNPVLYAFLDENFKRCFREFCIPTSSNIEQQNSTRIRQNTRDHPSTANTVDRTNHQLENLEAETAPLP
Opioid receptors; mu & kappa (Homo sapiens), sequence (P41145 whole entry, looked up): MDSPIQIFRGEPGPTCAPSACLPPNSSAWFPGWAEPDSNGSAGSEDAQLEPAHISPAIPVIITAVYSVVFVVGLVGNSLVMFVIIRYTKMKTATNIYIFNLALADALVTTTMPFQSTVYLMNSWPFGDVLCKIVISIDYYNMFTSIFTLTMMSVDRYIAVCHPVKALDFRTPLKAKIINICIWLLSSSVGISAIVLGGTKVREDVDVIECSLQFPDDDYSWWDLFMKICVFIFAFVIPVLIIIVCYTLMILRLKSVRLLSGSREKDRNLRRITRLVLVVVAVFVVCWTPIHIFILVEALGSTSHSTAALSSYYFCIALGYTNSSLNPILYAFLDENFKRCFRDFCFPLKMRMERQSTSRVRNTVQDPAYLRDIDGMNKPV
T1 sequence (P35372 whole entry, looked up): as the sequence (P35372 whole entry, looked up) above
T1 sequence (P41143 whole entry, looked up): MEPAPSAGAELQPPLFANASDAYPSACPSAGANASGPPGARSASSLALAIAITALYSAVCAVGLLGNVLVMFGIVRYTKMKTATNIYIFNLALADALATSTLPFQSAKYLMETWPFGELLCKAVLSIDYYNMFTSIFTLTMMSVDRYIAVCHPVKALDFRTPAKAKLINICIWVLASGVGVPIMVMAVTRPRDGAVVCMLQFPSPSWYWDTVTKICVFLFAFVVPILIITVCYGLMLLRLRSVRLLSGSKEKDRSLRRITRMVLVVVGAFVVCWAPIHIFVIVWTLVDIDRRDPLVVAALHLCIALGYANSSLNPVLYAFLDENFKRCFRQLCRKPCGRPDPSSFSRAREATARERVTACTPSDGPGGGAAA
Mu-type opioid receptor (Homo sapiens), sequence (P35372 whole entry): as the sequence (P35372 whole entry, looked up) above

For the compound `C=CCN1CC[C@]23CC(=O)CC[C@@]2(OC)[C@H]1Cc1ccc(OC)c(OC)c13`, the Ratio entry in test [1], in test [4] and in [5] was “inactive” throughout. Moreover, the Ke in [2] is 118 nM; in test [3], 3900 nM; in test [6], 179 nM.
For `CO[C@@]12CCC(=O)C[C@@]13CCN(CC1CC1)[C@@H]2Cc1cccc(O)c13`, the Ratio in test [7] was 0.0007; in test [8], 0.001. In test [9], the Ratio entry was “inactive”.
Take `COc1ccc2c(c1OC)[C@]13CCN(CC4CC4)[C@H](C2)[C@]1(OC)CCC(=O)C3`: the Ratio entry in [1], in test [11] and in [5] was “inactive” each time. Also, the values for the Ke in [10], in test [2] and in test [3] were 0.744 µM, 120 nM and 2100 nM, respectively.
As to `CO[C@@]12CCC(=O)[C@@H]3Oc4cccc5c4C31CCN(CC1CC1)[C@@H]2C5`, the results for the Ke in test [10], in test [2] and in [3] were 4.03 µM, 168 nM and 648 nM, respectively. For the same compound, the Selectivity ratio in test [12] was determined as 24.
For the compound `CO[C@@]12CCC(=O)C[C@@]13CCN(CC1CC1)[C@@H]2Cc1ccccc13`, the Ratio in test [13] was 0.004; in [7], 0.0008; in test [14] it was 0.0004.
Regarding `COc1cccc2c1[C@]13CCN(CC4CC4)[C@H](C2)[C@]1(OC)CCC(=O)C3`, the Selectivity ratio in test [15] came out at 110; in test [16], 28.
As for `C=CCN1CC[C@]23CC(=O)CC[C@@]2(OCC)[C@H]1Cc1ccc(OC)c(OC)c13`, the results for the Selectivity ratio in test [15] and in test [16] were 3.6 and 34, respectively. Moreover, the Ratio in test [17] is 1; in test [18] it was 0.001. Moreover, the Ke in test [2] amounted to 184 nM; in test [3], 6190 nM; in test [6], 665 nM.
As for `CCO[C@@]12CCC(=O)C[C@@]13CCN(CC1CC1)[C@@H]2Cc1cccc(OC)c13`, the Ratio result in test [1] and in test [5] was “inactive” in each case. Further, the Selectivity ratio in test [15] stood at 98; in test [16], 52. The figures for the Ke in [2], in test [3] and in [6] were 21.7 nM, 1130 nM and 2130 nM, respectively. Also, in [18], the Ratio was determined as 0.0014.
`C=CCN1CC[C@]23CC(=O)CC[C@@]2(OCC)[C@H]1Cc1cccc(OC)c13`: the Ratio result in test [1] and in test [5] was “inactive” throughout. The Selectivity ratio in [15] worked out at 46; in test [16] it was 32. The Ke in [2] was found to be 81 nM; in test [3] it was 2560 nM; in test [6], 3740 nM. The Ratio in test [18] turned out to be 0.0004.
Take `C=CCN1CC[C@]23CC(=O)CC[C@@]2(OC)[C@H]1Cc1cccc(OC)c13`: the Ke in [10] worked out at 6.45 µM; in test [2], 230 nM; in test [3], 6040 nM.
For `CCCCOc1cccc2c1[C@]13CCN(CC4CC4)[C@H](C2)[C@]1(OC)CCC(=O)C3`, the results for the Ke in test [10], in test [2] and in test [3] were 2.05 µM, 21 nM and 811 nM, respectively.
Regarding `CO[C@@]12CCC(=O)C[C@@]13CCN(CC1CC1)[C@@H]2Cc1cccc(OC(C)C)c13`, the values for the Selectivity ratio in test [15] and in test [16] were 105 and 22, respectively. For the same compound, the Ke came out at 108 nM in test [2], 2410 nM in test [3] and 11300 nM in test [6]. Moreover, the Ratio entry in test [5] was “inactive”.
For `CCO[C@@]12CCC(=O)C[C@@]13CCN(CC1CC1)[C@@H]2Cc1ccc(OC)c(OC)c13`, the Selectivity ratio is 33 in test [15] and 115 in test [16]. Further, the Ke was determined as 46 nM in test [2], 5300 nM in [3] and 1540 nM in [6]. Also, the Ratio entry in test [19] and in test [5] was “inactive” in each case. Besides, in test [18], the Ratio was 0.0015.
